For orientation: IC50 means the concentration at which inhibition is half-maximal.

System in one experiment: not listed separately
As to the kind of experiment: Inhibition of T3SS-mediated translocation in Pseudomonas aerguinosa PA99U co-expressing PcrV and PopB/PopD assessed as inhibition of ExoU-mediated lysis of co-incubated CHO cells by LDH release assay. The format is cell-based. The following applies: Pseudomonas aeruginosa. A digest of the protocol:
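CHO cells co-incubated with P. aeruginosa PA99U33 plus compound, with procedure otherwise per earlier work. ExoU-mediated CHO lysis read out as LDH release. A parallel run without bacteria gave CHO cytotoxicity (CC50).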
As to `CC(Oc1ccc(Cl)cc1Cl)C(=O)NCc1ccc2sccc2c1` (centres undefined), the IC50 worked out at 5.3 µM.

The next experiment has as its system CHO. As to the kind of experiment: Cytotoxicity against CHO cells by LDH release assay. In kind it is cell-based. The note with it: Cricetulus griseus. Put shortly:
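Assay run in parallel with the T3SS translocation assay, with CHO cells and compound but no P. aeruginosa. Cell death read as LDH release; CC50 derived.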
A general note: LDH leaks from cells whose membrane has failed.
The molecule `CC(Oc1ccc(Cl)cc1Cl)C(=O)NCc1cccc2[nH]ccc12` (centres undefined) had an IC50 of 24 µM.
On the same count and under the same terms, with `CCC(Oc1ccc(Cl)cc1Cl)C(=O)NCc1ccc2c(c1)OCO2` (centres undefined) the figure was 67 µM; with `CC(Oc1ccc(Cl)cc1)C(=O)NCc1ccc2c(c1)OCO2` (centres undefined), 65 µM.
`CC(Oc1ccc(Cl)cc1Cl)C(=O)NCc1ccc(F)cc1` (centres undefined) yielded an IC50 of 59 µM.
As for `C[C@H](NC(=O)[C@@H](C)Oc1ccc(Cl)cc1Cl)c1ccc(F)cc1`, half-maximal inhibition (IC50) was put at 32 µM.
The same measure, in the same setting: the figure for `C[C@@H](Oc1ccc(Cl)cc1Cl)C(=O)N[C@H](C)c1ccc(F)cc1` is 97 µM; for `CC(Oc1ccc(Cl)cc1Cl)C(=O)NC1(c2ccc(F)cc2)CC1` (centres undefined) it is 28 µM; for `CC(Oc1ccc(Cl)cc1Cl)C(=O)NCCc1ccc(F)cc1` (centres undefined) it is 17 µM.
On to `CC(Oc1ccc(Cl)cc1Cl)C(=O)NNc1ccc(F)cc1` (centres undefined), for which the IC50 was found to be 35 µM.
Molecule `CC(Oc1ccc(Cl)cc1Cl)C(=O)NNCc1ccc(F)cc1` (centres undefined) yielded an IC50 of 31 µM.
Same read-out and setting: the figure for `CC(Oc1ccc(Cl)cc1Cl)C(=O)NOCc1ccc(F)cc1` (centres undefined) is 59 µM; for `CC(Oc1ccc(Cl)cc1Cl)C(=O)NCc1ccccc1` (centres undefined) it is 95 µM.
Same read-out and setting: the figure for `CC(Oc1ccc(Cl)cc1Cl)C(=O)NCc1cccc(F)c1` (centres undefined) is 27 µM.
Same read-out and setting: the figure for `CC(Oc1ccc(Cl)cc1Cl)C(=O)NCc1ccccc1F` (centres undefined) is 47 µM; for `CC(Oc1ccc(Cl)cc1Cl)C(=O)NCc1ccc(Cl)cc1` (centres undefined) it is 39 µM.
`CC(Oc1ccc(Cl)cc1Cl)C(=O)NCc1cccc(Cl)c1` (centres undefined) yielded an IC50 of 19 µM.
Turning to `Cc1ccc(CNC(=O)C(C)Oc2ccc(Cl)cc2Cl)cc1` (centres undefined), it took 25 µM to reach half-maximal inhibition (IC50).
On the same count and under the same terms, with `Cc1cccc(CNC(=O)C(C)Oc2ccc(Cl)cc2Cl)c1` (centres undefined) the figure was 45 µM; with `COc1ccc(CNC(=O)C(C)Oc2ccc(Cl)cc2Cl)cc1` (centres undefined), 71 µM; with `COc1ccc(CNC(=O)C(C)Oc2ccc(Cl)cc2Cl)cc1OC` (centres undefined), 36 µM.
`CC(Oc1ccc(Cl)cc1Cl)C(=O)NCc1ccc2sccc2c1` (centres undefined) showed an IC50 of 30 µM.
As for `CC(Oc1ccc(Cl)cc1Cl)C(=O)NCc1ccc2occc2c1` (centres undefined), inhibition was half-maximal at 11 µM (IC50).
The molecule `CC(Oc1ccc(Cl)cc1Cl)C(=O)NCc1ccc2cc[nH]c2c1` (centres undefined) showed a half-inhibitory concentration (IC50) of 9.4 µM.
On the same count and under the same terms, the figure for `CC(Oc1ccc(Cl)cc1Cl)C(=O)NCc1cc2ccccc2[nH]1` (centres undefined) is 12 µM; for `CC(Oc1ccc(Cl)cc1Cl)C(=O)NCc1ccc2c(ccn2C)c1` (centres undefined) it is 6.3 µM.
`CC(Oc1ccc(Cl)cc1Cl)C(=O)NCc1cnc2[nH]ccc2c1` (centres undefined): it took 21 µM to reach half-maximal inhibition (IC50).
On the same count and under the same terms, the figure for `CC[C@@H](Oc1ncc(Cl)cc1Cl)C(=O)NC(CO)c1ccc(F)cc1` (some centres undefined) is 75 µM.

Target in a further experiment: not listed separately
Description: Inhibition of T3SS-mediated secretion of an ExoS-beta-lactamase fusion protein into the culture medium in Pseudomonas aerguinosa MDM973 assessed as inhibition of nitrocefin hydrolysis by secretion assay.
Conditions: not given
More on the design: species or system Pseudomonas aeruginosa. Put shortly:
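ExoS-βLA fusion protein secreted by strain MDM973, detected as hydrolysis of chromogenic nitrocefin by the externalized enzyme. Absorbance read at 490 nm. Percent inhibition calculated relative to drug-free (0%) and uninduced controls (no ExoS-βLA secreted; 100%).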
Take `O=C(COc1ccc(Cl)cc1Cl)NCc1ccc2c(c1)OCO2`: the IC50 was greater than 100 µM.
Same read-out and setting: the figure for `CC(C)(Oc1ccc(Cl)cc1Cl)C(=O)NCc1ccc2c(c1)OCO2` is greater than 100 µM; for `CCCC(Oc1ccc(Cl)cc1Cl)C(=O)NCc1ccc2c(c1)OCO2` (centres undefined) it is greater than 100 µM.
Same read-out and setting: with `CC(C)C(Oc1ccc(Cl)cc1Cl)C(=O)NCc1ccc2c(c1)OCO2` (centres undefined) the figure was greater than 100 µM; with `CC(Oc1ccc(Cl)cc1F)C(=O)NCc1ccc2c(c1)OCO2` (centres undefined), greater than 100 µM; with `CC(Oc1ccc(F)cc1F)C(=O)NCc1ccc2c(c1)OCO2` (centres undefined), greater than 100 µM.
The same measure, in the same setting: with `CC(Oc1ccc(C#N)cc1Cl)C(=O)NCc1ccc2c(c1)OCO2` (centres undefined) the figure was greater than 100 µM; with `COc1ccc(OC(C)C(=O)NCc2ccc3c(c2)OCO3)c(Cl)c1` (centres undefined), greater than 100 µM; with `CC(C(=O)NCc1ccc2c(c1)OCO2)S(=O)(=O)c1ccc(Cl)cc1Cl` (centres undefined), greater than 100 µM.
For the molecule `CC(C(=O)NCc1ccc(F)cc1)S(=O)(=O)c1ccc(Cl)cc1Cl` (centres undefined), the 50% inhibitory concentration (IC50) is greater than 100 µM.
Still for that read-out and setting: with `CC(Cc1ccc(Cl)cc1Cl)C(=O)NCc1ccc2c(c1)OCO2` (centres undefined) the figure was greater than 100 µM.
In the case of `CC(Cc1ccc(Cl)cc1Cl)C(=O)NCc1ccc(F)cc1` (centres undefined), the IC50 was greater than 100 µM.
Regarding `CC(Oc1ccc(Cl)cc1Cl)C(=O)NC(C(=O)O)c1ccc(F)cc1` (centres undefined), the IC50 is greater than 100 µM.
On the same count and under the same terms, with `CC(Oc1ccc(Cl)cc1Cl)C(=O)Nc1ccc(F)cc1` (centres undefined) the figure was greater than 100 µM; with `CC(Oc1ccc(Cl)cc1Cl)C(=O)NCCCc1ccc(F)cc1` (centres undefined), greater than 100 µM; with `CC(Oc1ccc(Cl)cc1Cl)C(=O)N(C)Cc1ccc(F)cc1` (centres undefined), 28.5 µM.
Still for that read-out and setting: with `CC(Oc1ccc(Cl)cc1Cl)C(=O)OCc1ccc(F)cc1` (centres undefined) the figure was greater than 100 µM; with `CC(Oc1ccc(Cl)cc1Cl)C(=O)OCCc1ccc(F)cc1` (centres undefined), greater than 100 µM.
`CC(Oc1ccc(Cl)cc1Cl)C(=O)CCc1ccc(F)cc1` (centres undefined): the half-inhibitory concentration (IC50) is greater than 100 µM.
On the same count and under the same terms, the figure for `COc1ccccc1CNC(=O)C(C)Oc1ccc(Cl)cc1Cl` (centres undefined) is 28 µM; for `CC(Oc1ccc(Cl)cc1Cl)C(=O)NCc1ccc2sccc2c1` (centres undefined) it is 6 µM.

Values taken from ChEMBL document CHEMBL3397026, “Synthesis and structure-activity relationships of novel phenoxyacetamide inhibitors of the Pseudomonas aeruginosa type III secretion system (T3SS)” (Bioorg Med Chem, 2015).
